Here are results for one molecule from ChEMBL document CHEMBL4808167, “Design, Synthesis, and Evaluation of Small Molecule Gαq/11 Protein Inhibitors for the Treatment of Uveal Melanoma” (J Med Chem, 2021).

The source made the active and inactive calls.

Data set [1] can be described thus: AUC(0 to t) in ICR mouse at 10 mg/kg, iv measured upto 24 hrs by LC-MS/MS analysis. It counts as ADME, organism-based. Set-up: route intravenous, dose 10 mg/kg, time <=24. Particulars: in vivo. The procedure, abridged:
(§1)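 Single dose in male ICR mice, 10 mg/kg iv or 30 mg/kg po, dissolved in 5% DMSO/95% saline. Blood drawn by catheter at 0, 5, 15, 30 min and 1, 2, 4, 6, 8, 24 h. Plasma spun 6800g 6 min at 2−8 °C, stored −80 °C, quantified by LC−MS/MS. Noncompartmental parameters, mean ± SD, n = 6.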

The target in data set [2] is T1, GNAQ/GNA11 (Homo sapiens) (UniProt P50148+P29992). Nature of the data set: Inhibition of Galphaq/11 in human MP41 cells xenografted mouse tumor tissue assessed as inhibition of ERK phosphorylation at 10 to 30 mg/kg, ip administered for 21 consecutive days by Western blot analysis. In kind it is organism-based. Particulars: dose 10-30 mg/kg, time 21.0 day. A digest of the protocol: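 MP41 xenograft tumours from mice given 10 or 30 mg/kg/day ip for 21 consecutive days were analysed by Western blot. Probed for p-YAP, YAP, p-ERK and ERK, with GAPDH as loading control. Representative of triplicate experiments.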
(In general: A xenograft is tissue or cells of one species grown in another, often human tumour cells in immunodeficient mice.)

In data set [3] the target is T1, GNAQ/GNA11 (Homo sapiens). Nature of the data set: Inhibition of Galphaq/11 in human MP41 cells assessed as reduction in ERK phosphorylation at 15 to 30 uM after 48 hrs by Western blot analysis. It counts as cell-based. Particulars: dose 15-30 µM. A digest of the protocol:
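92.1 and MP41 cells plated overnight, then exposed to compound 48 h. Lysed in ice-cold buffer and protein quantified by BCA. Resolved on 8−12% SDS−PAGE and transferred to PVDF. Probed for p-YAP Ser127, total YAP, p-ERK1/2 Thr202/Tyr204 and total ERK1/2, with GAPDH as loading control. ECL detection, triplicate.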
(In western blotting, separated proteins are transferred to a membrane and probed.)

A short description of data set [4]: Induction of apoptosis in human 921 cells assessed as early apoptotic cells at 5 uM after 48 hrs by Annexin-V-FITC/propidium iodide staining based flow cytometry (reference value: 3.39%). In kind it is functional.
A short description of data set [5]: Half life in ICR mouse at 10 mg/kg, iv measured upto 24 hrs by LC-MS/MS analysis. It counts as ADME, organism-based. Particulars: in vivo. A digest of the protocol:
as §1

A short description of data set [6]: Oral bioavailability in ICR mouse at 30 mg/kg measured upto 24 hrs by LC-MS/MS analysis. The following applies: in vivo. In kind it is ADME, organism-based. The procedure, abridged:
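Single-dose PK in male ICR mice (n = 6): 10 mg/kg iv or 30 mg/kg po, vehicle 5% DMSO/95% saline. Blood (30 μL) by catheter at 0, 5, 15, 30 min and 1, 2, 4, 6, 8, 24 h; plasma by centrifugation, stored −80 °C, measured by LC–MS/MS. Parameters from noncompartmental analysis, mean SD.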

The nature of data set [7]: Induction of apoptosis in human MP41 cells assessed as early apoptotic cells at 30 uM after 48 hrs by Annexin-V-FITC/propidium iodide staining based flow cytometry (reference value: 2.96%). In kind it is functional.
Data set [8] in a line: Cmax in ICR mouse at 30 mg/kg, po measured upto 24 hrs by LC-MS/MS analysis. In kind it is ADME, organism-based. Further details: route oral, dose 30 mg/kg, time <=24. Particulars: in vivo. A digest of the protocol:
as §1

The nature of data set [9]: Toxicity in nude BALB/c mouse xenografted with human MP41 cells assessed as morphological changes in kidney tissue at 10 to 30 mg/kg, ip administered once daily for 21 days and measured every 3 days by HE staining based assay. In kind it is organism-based. The following applies: in vivo, 504 h, dose 10-30 mg/kg, time 21 day. A digest of the protocol:
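Nude BALB/c mice bearing serially passaged MP41 tumour slices (tertiary recipients, n = 8/group, randomized) dosed ip daily for 21 days at 10 or 30 mg/kg/d or vehicle. Body weight monitored every 3 days. Tissues collected at sacrifice, fixed in 4% paraformaldehyde 24 h, paraffin-embedded, H&E stained, viewed at ×100.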

The term AUC(0-t) denotes exposure summed from dosing to a finite time, without extrapolation to infinity. Usually half-life stands for the time needed for the level to fall by half in the phase considered. A higher half-life goes with slow decline. By bioavailability is commonly meant the share of a dose that reaches the circulation, judged against a reference dose that is usually intravenous. Low readings indicate little systemic uptake, high ones much systemic uptake. For orientation: Cmax means the maximum level reached in the sampled fluid or tissue. Molecule `CC[C@@H](C)[C@H](N)C(=O)N1CCn2cc(-c3ccccc3)nc2[C@@H]1CC1CCCCC1` displayed an AUC(0-t) at 24 h in data set [1] of 2140 ng·h/mL. Moreover, the inhibition entry in data set [2] and in data set [3] was “Active” each time. In addition, the Activity is on record as 6.08% in data set [4], 17.9% in [7] and “Non-Toxic” in data set [9]. The molecule also had a half-life in [5] of 1.17 h. In [6], this molecule showed a bioavailability of 92.6%. Moreover, in [8], the concentration peaked (Cmax) at 2890 ng/mL.
